Our source for the Activity and EC50 values is ChEMBL document CHEMBL3297732, “Aryl-substituted aminobenzimidazoles targeting the hepatitis C virus internal ribosome entry site” (Bioorg Med Chem Lett, 2014).

Calls of active or inactive are those of the source. The rule behind the calls is not given here. Some results are limits rather than exact numbers.

The first test relates to Internal ribosome entry site (IRES). The experiment in a line: Non-specific binding affinity to cyanine dye-labeled HCV IRES subdomain 2a RNA assessed as precipitation of dye labeled RNA at 50 to 100 uM by FRET assay in presence of Mg2+. The note with it: Hepacivirus hominis.
With `CN(C)CCOc1ccc2c(c1)nc(O)n2-c1ccccc1`, the outcome was Active. `CN(C)CCCOc1ccc2nc(O)n(-c3ccc(N(C)C)cc3)c2c1`: the outcome was Active.

With `CN(C)CCCOc1ccc2c(c1)nc(O)n2-c1ccccc1`, the result was Active.

With `CN(C)CCCOc1ccc2c(c1)nc(NC(=O)c1ccccc1)n2-c1ccc(N(C)C)cc1`, the result was Active.

For a further test, the target named is Internal ribosome entry site (IRES). Description: Binding affinity to cyanine dye-labeled HCV IRES subdomain 2a RNA by FRET assay in presence of Mg2+. Further details: species or system Hepacivirus hominis.
Conditions: not given
In outline:
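Binding to IIa RNA measured by triplicate titration in a FRET assay that tracks ligand-induced conformational capture of the dye-labeled RNA. EC50 taken from a single-site dose-response fit to the titration data, with standard error from the triplicates.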
By EC50 is commonly meant the midpoint of the concentration-response curve. For `CC(=O)Nc1nc2cc(OCCN(C)C)ccc2n1-c1ccccc1`, the EC50 worked out at 100 µM. The same measure, in the same setting: to `CN(C)c1cccc(-n2c(N)nc3ccc(Nc4cccnc4)cc32)c1` belongs 74 µM.

Turning to `CN(C)CCCn1c(N)nc2ccc(Nc3ccncc3)cc21`, the EC50 is 160 µM. On to `CN(C)CCOc1ccc2c(c1)nc(NC(=O)c1ccccc1)n2-c1ccccc1`, for which the EC50 was > 500 µM. For the compound `CN(C)CCCn1c(N)nc2cccc(-c3cccc(N(C)C)c3)c21`, the EC50 was found to be 290 µM. Turning to `CN(C)CCCOc1ccc2c(c1)nc(N)n2-c1ccc(N(C)C)cc1`, the EC50 worked out at 95 µM. On to `CC(=O)Nc1nc2cc(OCCCN(C)C)ccc2n1-c1ccccc1`, for which the EC50 was determined as 210 µM.

In the case of `CN(C)CCCOc1ccc2nc(N)n(-c3cccc(N(C)C)c3)c2c1`, the EC50 was 120 µM. `CN(C)CCCn1c(N)nc2ccc(Nc3cccnc3)cc21`: the EC50 is 160 µM. As for `CN(C)c1cccc(-n2c(N)nc3ccc(Nc4ccncc4)cc32)c1`, the EC50 is 100 µM.

Turning to `CN(C)CCCOc1ccc2c(c1)nc(NC(=O)c1ccccc1)n2-c1ccccc1`, the EC50 was > 500 µM.
